Data taken from ChEMBL document CHEMBL1914421, “Aminomethyltetrazoles as potential inhibitors of the γ-aminobutyric acid transporters mGAT1-mGAT4: synthesis and biological evaluation” (Bioorg Med Chem, 2011).

What was measured:
[1] = molecular target: Sodium- and chloride-dependent GABA transporter 1 (Mus musculus) (UniProt P31648); assay: Residual mouse GAT1-mediated [3H]GABA uptake expressed in human HEK cells at 100 uM; details: HEK293
[2] = test system: betaine/GABA transporter BGT-1 (Slc6a12, Mus musculus); assay: Residual mouse GAT2-mediated [3H]GABA uptake expressed in human HEK cells at 100 uM; details: HEK293
[3] = test system: HEK293; assay: Residual mouse GAT4-mediated [3H]GABA uptake expressed in human HEK cells at 100 uM
[4] = test system: GABA transporter Slc6a13 (Mus musculus); assay: Residual mouse GAT3-mediated [3H]GABA uptake expressed in human HEK cells at 100 uM; details: HEK293
[5] = molecular target: T1, GABA transporter 4 (Mus musculus) (UniProt P31650); assay: Residual mouse GAT4-mediated [3H]GABA uptake expressed in human HEK cells at 1 mM; details: HEK293
T1 sequence (whole entry): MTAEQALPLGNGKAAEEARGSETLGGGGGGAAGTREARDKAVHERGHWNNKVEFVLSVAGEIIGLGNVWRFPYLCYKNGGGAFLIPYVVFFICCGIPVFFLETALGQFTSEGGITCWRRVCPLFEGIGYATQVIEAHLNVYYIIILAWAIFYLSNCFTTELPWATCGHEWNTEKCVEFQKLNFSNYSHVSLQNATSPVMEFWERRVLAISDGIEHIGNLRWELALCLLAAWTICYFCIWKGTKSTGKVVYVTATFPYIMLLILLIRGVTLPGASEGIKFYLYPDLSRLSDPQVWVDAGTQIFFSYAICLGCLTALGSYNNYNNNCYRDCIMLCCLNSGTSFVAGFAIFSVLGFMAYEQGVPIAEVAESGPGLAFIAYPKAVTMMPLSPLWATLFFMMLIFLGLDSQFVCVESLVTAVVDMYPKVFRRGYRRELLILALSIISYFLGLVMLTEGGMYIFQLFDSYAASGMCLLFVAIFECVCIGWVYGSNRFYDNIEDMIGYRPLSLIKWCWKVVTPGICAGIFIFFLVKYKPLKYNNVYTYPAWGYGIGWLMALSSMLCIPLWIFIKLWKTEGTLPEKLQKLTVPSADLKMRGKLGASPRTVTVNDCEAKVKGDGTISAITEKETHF

[6] = test system: betaine/GABA transporter BGT-1 (Slc6a12, Mus musculus); assay: Residual mouse GAT2-mediated [3H]GABA uptake expressed in human HEK cells at 1 mM; details: HEK293
[7] = molecular target: Sodium- and chloride-dependent GABA transporter 1 (Mus musculus) (UniProt P31648); assay: Residual mouse GAT1-mediated [3H]GABA uptake expressed in human HEK cells at 1 mM; details: HEK293
[8] = test system: GABA transporter Slc6a13 (Mus musculus); assay: Residual mouse GAT3-mediated [3H]GABA uptake expressed in human HEK cells at 1 mM; details: HEK293
[9] = Inhibition of GAT mediated [3H]GABA uptake in rat brain synaptosomes; format: subcellular
[10] = Inhibition of mouse GAT4-mediated [3H]GABA uptake expressed in human HEK cells; format: cell-based; details: HEK293
Method in brief: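 Specific [3H]GABA uptake was measured at the murine transporter subtype, and results are given as pIC50 ± SEM from three independent experiments, each run in triplicate.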

[11] = organism: Mus musculus; assay: Selectivity ratio of IC50 for mouse GAT3 to IC50 for mouse GAT1
[12] = organism: Mus musculus; assay: Selectivity ratio of IC50 for mouse GAT3 to IC50 for mouse GAT4
[13] = molecular target: T2, GABA transporter 4 (Mus musculus, UniProt P31650); assay: Inhibition of mouse GAT4-mediated [3H]GABA uptake expressed in BHK cells; format: cell-based
T2 sequence (P31650 whole entry): T1 sequence (whole entry)

[14] = molecular target: T3, Sodium- and chloride-dependent GABA transporter 1 (Mus musculus, UniProt P31648); assay: Inhibition of mouse GAT1-mediated [3H]GABA uptake expressed in human HEK cells; format: cell-based, HEK293
Method in brief: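 Specific [3H]GABA uptake measured at murine GAT1. Inhibition reported as pIC50 ± SEM from three independent experiments, each run in triplicate. Where stated, some values are the mean of two independent experiments, or one experiment in triplicate.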

[15] = molecular target: T3, Sodium- and chloride-dependent GABA transporter 1; assay: Inhibition of mouse GAT1-mediated [3H]GABA uptake expressed in BHK cells; format: cell-based

| SMILES | residual activity [1] | residual activity [2] | residual activity [4] | IC50 [10] | level, % of control [3] | other results |
| --- | --- | --- | --- | --- | --- | --- |
| C(CCNCc1nnnn1C1CCCCC1)=C(c1ccccc1)c1ccccc1 | 64.5% | 69.5% | – | – | 58.2% | – |
| c1ccc(C(CCNCc2nnn[nH]2)c2ccccc2)cc1 | 100% | 53.2% | 72.6% | – | 80.5% | – |
| C1CN(Cc2nnn[nH]2)CCN1 | – | – | – | – | – | residual activity [5]: 101%; residual activity [6]: 75.4%; residual activity [7]: 90%; residual activity [8]: 102% |
| NCCCc1nnn[nH]1 | – | – | – | – | – | IC50 [9]: < 100 µM |
| c1ccc(Cn2nnnc2CNCC(c2ccccc2)c2ccccc2)cc1 | 72.4% | 67.1% | – | – | 52.3% | – |
| C1=C(c2nnn[nH]2)CCNC1 | – | – | – | – | – | IC50 [9]: < 100 µM |
| CC(C)(C)CC(C)(C)n1nnnc1CNCCC(c1ccccc1)c1ccccc1 | 70.7% | 77.1% | – | 29.5 µM | – | Ratio IC50 [11]: 12; Ratio IC50 [12]: 4 |
| NCCNCc1nnn[nH]1 | – | – | – | – | – | residual activity [5]: 60.7%; residual activity [6]: 80%; residual activity [7]: 81.7%; residual activity [8]: 86.3% |
| C(CNCc1nnnn1C1CCCCC1)=C(c1ccccc1)c1ccccc1 | 62.9% | – | – | 51.3 µM | – | – |
| NCc1nnn[nH]1 | – | – | – | – | – | residual activity [5]: 78.9%; residual activity [6]: 59.4%; residual activity [7]: 85.1%; residual activity [8]: 66.5% |
| CC(C)(C)CC(C)(C)n1nnnc1CNCCC=C(c1ccccc1)c1ccccc1 | 75.4% | 54.9% | – | 18.2 µM | – | – |
| C(CCNCc1nnnn1Cc1ccccc1)=C(c1ccccc1)c1ccccc1 | 69.4% | 84.1% | 53.5% | – | 53.1% | – |
| COc1ccccc1C1(O)CCN(CCCn2c3ccccc3c3ccccc32)CC1 | – | – | – | 16.6 µM | – | IC50 [13]: 15.1 µM; IC50 [14]: 10.2 µM; IC50 [15]: 19.1 µM |
| C1CC(c2nnn[nH]2)CCN1 | – | – | – | – | – | IC50 [9]: < 100 µM |
| C1CNCC(c2nnn[nH]2)C1 (stereo not given) | – | – | – | – | – | IC50 [9]: < 100 µM |
| CC(C)(C)CC(C)(C)n1nnnc1CNCCN | – | – | – | – | – | residual activity [5]: 92.5%; residual activity [6]: 142%; residual activity [7]: 133%; residual activity [8]: 71.1% |
| NCC(=O)O | – | – | – | – | – | residual activity [5]: 69.7%; residual activity [7]: 83.1% |
| C1CN(Cc2nnn[nH]2)CCO1 | – | – | – | – | – | residual activity [5]: 90.8%; residual activity [6]: 88%; residual activity [7]: 90.6%; residual activity [8]: 87.8% |
| NCCc1nnn[nH]1 | – | – | – | – | – | IC50 [9]: < 100 µM |

Second part, led by results:

| residual activity [1] | residual activity [2] | residual activity [4] | IC50 [10] | SMILES | level, % of control [3] | other results |
| --- | --- | --- | --- | --- | --- | --- |
| 75.1% | 72.6% | 68.8% | – | CC(C)(C)CC(C)(C)n1nnnc1CNCCCn1c2ccccc2c2ccccc21 | 59.7% | – |
| 73.4% | 99% | 63.3% | – | CC(C)(C)CC(C)(C)n1nnnc1CN1CCOCC1 | 90.5% | – |
| 80.5% | 82% | 46.2% | – | C(CNCc1nnn[nH]1)=C(c1ccccc1)c1ccccc1 | 79.6% | – |
| 86.1% | 76.9% | 73.8% | – | C(CCNCc1nnn[nH]1)=C(c1ccccc1)c1ccccc1 | 101% | – |
| 48.2% | 85.8% | 63.5% | – | c1ccc(C(CNCc2nnn[nH]2)c2ccccc2)cc1 | 71.2% | – |
| 68.1% | – | – | – | c1ccc(Cn2nnnc2CNCCCC(c2ccccc2)c2ccccc2)cc1 | 49.6% | – |
| 54.6% | – | – | 34.7 µM | c1ccc(C(CCNCc2nnnn2C2CCCCC2)c2ccccc2)cc1 | – | – |
| 86.3% | 81.6% | 83.6% | – | c1ccc2c(c1)c1ccccc1n2CCCNCc1nnn[nH]1 | 78.7% | – |
| 85.6% | 81.4% | – | – | CC(C)(C)CC(C)(C)n1nnnc1CNC(c1ccccc1)c1ccccc1 | 56.9% | – |
| 83.3% | 60.3% | 49% | 49 µM | CCCCNCc1nnnn1C(C)(C)CC(C)(C)C | – | – |
| 90.2% | 106% | 81.4% | – | CC(C)(C)CC(C)(C)n1nnnc1CN1CCNCC1 | 78.4% | – |
| 105% | 65.3% | 74% | – | CCCCNCc1nnn[nH]1 | 71.5% | – |
| 82% | 89.3% | 75.1% | – | c1ccc(C(CCCNCc2nnn[nH]2)c2ccccc2)cc1 | 87.4% | – |
| 81.1% | 84.5% | – | – | c1ccc(Cn2nnnc2CNC(c2ccccc2)c2ccccc2)cc1 | 57.2% | – |
| 83.3% | 63.5% | 53.8% | 67.6 µM | CC(C)(C)CC(C)(C)n1nnnc1CNCC(c1ccccc1)c1ccccc1 | – | – |
| 63.8% | – | – | 29.5 µM | CC(C)(C)CC(C)(C)n1nnnc1CNCCCC(c1ccccc1)c1ccccc1 | – | – |
| 73.9% | 61.6% | 51.7% | 63.1 µM | c1ccc(Cn2nnnc2CNCCC(c2ccccc2)c2ccccc2)cc1 | – | – |
| 59.1% | 75.9% | – | 44.7 µM | c1ccc(C(CNCc2nnnn2C2CCCCC2)c2ccccc2)cc1 | – | – |
| 57.3% | – | – | 41.7 µM | C(CNCc1nnnn1Cc1ccccc1)=C(c1ccccc1)c1ccccc1 | – | – |
| 70.6% | – | – | – | c1ccc(C(CCCNCc2nnnn2C2CCCCC2)c2ccccc2)cc1 | 43.2% | – |
| 69.7% | 94.2% | 94.2% | – | c1ccc(C(NCc2nnn[nH]2)c2ccccc2)cc1 | 85.4% | – |
| 65.7% | – | – | 26.3 µM | CC(C)(C)CC(C)(C)n1nnnc1CNCC=C(c1ccccc1)c1ccccc1 | – | – |
| 54.8% | – | – | 28.8 µM | c1ccc(C(NCc2nnnn2C2CCCCC2)c2ccccc2)cc1 | – | – |
